ChEMBL document CHEMBL1909525, “Synthesis and anticonvulsant activity of novel 2,6-diketopiperazine derivatives. Part 1: perhydropyrrole[1,2-a]pyrazines” (Eur J Med Chem, 2011)
Active and inactive are the calls of the source. No cut-off for these calls is given here.

Tests used:
Rattus norvegicus [1] = experiment: Anticonvulsant activity in po dosed albino Sprague-Dawley rat assessed as protection against subcutaneous metrazol-induced seizure after 0.25 hrs; format: functional
Method in brief: (§1)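 Rats dosed orally, compound in 0.5% methylcellulose. MES at 150 mA, 60 Hz, 0.2 s; scMET with pentylenetetrazole 70 mg/kg s.c. plus 30 min observation; rotorod for toxicity.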

Rattus norvegicus [2] = experiment: Anticonvulsant activity in po dosed albino Sprague-Dawley rat assessed as time needs to show peak effect for protection against maximal electroshock-induced seizure after 0.25 hrs; format: functional; method in brief: as §1
[3] = Neurotoxicity in po dosed albino Sprague-Dawley rat assessed as motor impairment after 0.25 hrs by rotarod test; format: toxicity, organism-based; details: in vivo; method in brief: as §1
Mus musculus [4] = experiment: Anticonvulsant activity in ip dosed albino Carworth Farms No.1 mouse assessed as time needs to show peak effect for electric-current for 3 secs-induced seizure after 0.25 hrs by 6Hz minimal clonic seizure test; format: functional
Mus musculus [5] = experiment: Anticonvulsant activity in ip dosed albino Carworth Farms No.1 mouse assessed as protection against maximal electroshock-induced seizure after 0.25 hrs; format: functional; details: albino Carworth Farms No.1, ip
Method in brief: (§2)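 Mouse quantification at the time of peak effect, compound given i.p. in 0.5% methylcellulose. Groups of at least eight mice received varied doses until at least two points fell between 100 and 0% response. ED50 (MES, scMET) and TD50 (rotorod) with 95% CI by probit analysis (Finney). PI = TD50/ED50 MES.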

Mus musculus [6] = experiment: Anticonvulsant activity in ip dosed albino Carworth Farms No.1 mouse assessed as protection against subcutaneous metrazol-induced seizure after 0.25 hrs; format: functional; details: albino Carworth Farms No.1, 0.25 h; method in brief: as §2
Mus musculus [7] = experiment: Anticonvulsant activity in ip dosed albino Carworth Farms No.1 mouse assessed as protection against electric-current for 3 secs-induced seizure after 0.25 hrs by 6Hz minimal clonic seizure test; format: functional; details: albino Carworth Farms No.1, ip
Mus musculus [8] = experiment: Anticonvulsant activity in ip dosed albino Carworth Farms No.1 mouse assessed as time needs to show peak effect for protection against maximal electroshock-induced seizure; format: functional
Mus musculus [9] = experiment: Neurotoxicity in albino Carworth Farms No.1 mouse assessed as motor impairment at 300 mg/kg, ip after 0.5 hrs by rotarod test; format: toxicity, organism-based; parameters: dose 300 mg/kg, route intraperitoneal; details: in vivo
Method in brief: (§3)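 Rotorod neurotoxicity in mice at 6 r.p.m. Compound given i.p. (30, 100, 300 mg/kg) in 0.5% methylcellulose; tested at 30 min and 4 h. Impairment is inability to keep equilibrium on the rod for a given time; scored as impaired/tested.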

Mus musculus [10] = experiment: Anticonvulsant activity in albino Carworth Farms No.1 mouse assessed as protection against electric-current for 3 secs-induced seizure at 100 mg/kg, ip after 0.5 hrs by 6Hz minimal clonic seizure test; format: functional
Method in brief: (§4)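 6 Hz psychomotor seizure test in mice. Compound given i.p. as a suspension in 0.5% methylcellulose. Corneal stimulation at 32 mA, 0.2-ms monopolar rectangular pulses at 6 Hz for 3 s, from a constant-current device. Tests run 0.25–4 h after dosing. A mouse counted as protected if it resumed normal exploratory behaviour within 10 s; scored as protected/tested.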

Mus musculus [11] = experiment: Anticonvulsant activity in albino Carworth Farms No.1 mouse assessed as protection against maximal electroshock-induced seizure at 100 mg/kg, ip after 0.5 hrs; format: functional, organism-based; parameters: dose 100 mg/kg
Method in brief: (§5)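 Mouse MES test with compound given i.p. (30, 100 or 300 mg/kg) in 0.5% methylcellulose; tested at 0.5 and 4 h. Corneal stimulus of 50 mA at 60 Hz for 0.2 s, electrodes primed with 0.5% butacaine in 0.9% NaCl. Protection is abolition of hindlimb tonic extension; scored as protected/tested.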

Mus musculus [12] = experiment: Neurotoxicity in albino Carworth Farms No.1 mouse assessed as motor impairment at 100 mg/kg, ip after 0.5 hrs by rotarod test; format: toxicity, organism-based; parameters: dose 100 mg/kg, route intraperitoneal; details: in vivo; method in brief: as §3
Mus musculus [13] = experiment: Anticonvulsant activity in albino Carworth Farms No.1 mouse assessed as protection against subcutaneous metrazol-induced seizure at 300 mg/kg, ip after 4 hrs; format: functional, organism-based; parameters: dose 300 mg/kg
Method in brief: (§6)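 Mouse scMET test. Compound given i.p. (30, 100 or 300 mg/kg) in 0.5% methylcellulose. Pentylenetetrazole 85 mg/kg (CD97) given s.c. at 0.5 or 4 h, then mice observed for 30 min. Protection is absence of clonic spasms; scored as protected/tested.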

Mus musculus [14] = experiment: Anticonvulsant activity in albino Carworth Farms No.1 mouse assessed as protection against maximal electroshock-induced seizure at 100 mg/kg, ip after 4 hrs; format: functional, organism-based; parameters: dose 100 mg/kg; method in brief: as §5
Mus musculus [15] = experiment: Anticonvulsant activity in albino Carworth Farms No.1 mouse assessed as protection against maximal electroshock-induced seizure at 30 mg/kg, ip after 0.5 hrs; format: functional, organism-based; parameters: dose 30 mg/kg; method in brief: as §5
Mus musculus [16] = experiment: Neurotoxicity in albino Carworth Farms No.1 mouse assessed as motor impairment at 300 mg/kg, ip after 4 hrs by rotarod test; format: toxicity, organism-based; parameters: dose 300 mg/kg, route intraperitoneal; details: in vivo; method in brief: as §3
Mus musculus [17] = experiment: Anticonvulsant activity in albino Carworth Farms No.1 mouse assessed as protection against subcutaneous metrazol-induced seizure at 100 mg/kg, ip after 0.5 hrs; format: functional, organism-based; parameters: dose 100 mg/kg; method in brief: as §6
Mus musculus [18] = experiment: Anticonvulsant activity in albino Carworth Farms No.1 mouse assessed as protection against subcutaneous metrazol-induced seizure at 100 mg/kg, ip after 4 hrs; format: functional, organism-based; parameters: dose 100 mg/kg; method in brief: as §6
Mus musculus [19] = experiment: Neurotoxicity in albino Carworth Farms No.1 mouse assessed as motor impairment at 30 mg/kg, ip after 4 hrs by rotarod test; format: toxicity, organism-based; parameters: dose 30 mg/kg, route intraperitoneal; details: in vivo; method in brief: as §3
Mus musculus [20] = experiment: Anticonvulsant activity in albino Carworth Farms No.1 mouse assessed as protection against subcutaneous metrazol-induced seizure at 300 mg/kg, ip after 0.5 hrs; format: functional, organism-based; parameters: dose 300 mg/kg; method in brief: as §6
Mus musculus [21] = experiment: Anticonvulsant activity in albino Carworth Farms No.1 mouse assessed as protection against maximal electroshock-induced seizure at 30 mg/kg, ip after 4 hrs; format: functional, organism-based; parameters: dose 30 mg/kg; method in brief: as §5
Mus musculus [22] = experiment: Neurotoxicity in albino Carworth Farms No.1 mouse assessed as motor impairment at 30 mg/kg, ip after 0.5 hrs by rotarod test; format: toxicity, organism-based; parameters: dose 30 mg/kg, route intraperitoneal; details: in vivo; method in brief: as §3
Mus musculus [23] = experiment: Anticonvulsant activity in albino Carworth Farms No.1 mouse assessed as protection against maximal electroshock-induced seizure at 300 mg/kg, ip after 4 hrs; format: functional, organism-based; parameters: dose 300 mg/kg; method in brief: as §5
Mus musculus [24] = experiment: Anticonvulsant activity in albino Carworth Farms No.1 mouse assessed as protection against subcutaneous metrazol-induced seizure at 30 mg/kg, ip after 0.5 hrs; format: functional, organism-based; parameters: dose 30 mg/kg; method in brief: as §6
Mus musculus [25] = experiment: Anticonvulsant activity in albino Carworth Farms No.1 mouse assessed as protection against maximal electroshock-induced seizure at 300 mg/kg, ip after 0.5 hrs; format: functional, organism-based; parameters: dose 300 mg/kg; method in brief: as §5
Mus musculus [26] = experiment: Anticonvulsant activity in albino Carworth Farms No.1 mouse assessed as protection against subcutaneous metrazol-induced seizure at 30 mg/kg, ip after 4 hrs; format: functional, organism-based; parameters: dose 30 mg/kg; method in brief: as §6
Rattus norvegicus [27] = species on record: Rattus norvegicus; experiment: Protective index, ratio of TD50 for albino Sprague-Dawley rat to ED50 for albino Sprague-Dawley rat by maximal electroshock-induced seizure test; format: functional
Mus musculus [28] = species on record: Mus musculus; experiment: Protective index, ratio of TD50 for albino Carworth Farms No.1 mouse to ED50 for albino Carworth Farms No.1 mouse by maximal electroshock-induced seizure test; format: functional
Method in brief: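 Mouse quantification at the time of peak effect, compound given i.p. in 0.5% methylcellulose. Groups of at least eight mice received varied doses until at least two points fell between 100 and 0% response. PI = TD50/ED50 MES.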

Rattus norvegicus [29] = experiment: Anticonvulsant activity in po dosed albino Sprague-Dawley rat assessed as protection against maximal electroshock-induced seizure after 0.25 hrs; format: functional; method in brief: as §1
Mus musculus [30] = experiment: Anticonvulsant activity in albino Carworth Farms No.1 mouse assessed as protection against electric-current for 3 secs-induced seizure at 100 mg/kg, ip after 0.25 hrs by 6Hz minimal clonic seizure test; format: functional, organism-based; parameters: dose 100 mg/kg; method in brief: as §4
Mus musculus [31] = experiment: Neurotoxicity in albino Carworth Farms No.1 mouse assessed as motor impairment at 100 mg/kg, ip after 4 hrs by rotarod test; format: toxicity, organism-based; parameters: dose 100 mg/kg, route intraperitoneal; details: in vivo; method in brief: as §3
Mus musculus [32] = experiment: Anticonvulsant activity in albino Carworth Farms No.1 mouse assessed as protection against electric-current for 3 secs-induced seizure at 100 mg/kg, ip after 4 hrs by 6Hz minimal clonic seizure test; format: functional, organism-based; parameters: dose 100 mg/kg; method in brief: as §4
Mus musculus [33] = experiment: Neurotoxicity in albino Carworth Farms No.1 mouse assessed as motor impairment at 100 mg/kg, ip after 0.25 hrs by rotarod test; format: toxicity, organism-based; parameters: dose 100 mg/kg, route intraperitoneal; details: in vivo
Method in brief: (§7)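 Rotorod neurotoxicity in mice (18–25 g) following i.p. dosing of a suspension in 0.5% methylcellulose in water, tested at intervals between 0.25 and 4 h. Impairment was scored as failure to keep equilibrium on a 6 r.p.m. rod, reported as number impaired/number tested.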

Mus musculus [34] = experiment: Anticonvulsant activity in albino Carworth Farms No.1 mouse assessed as protection against electric-current for 3 secs-induced seizure at 100 mg/kg, ip after 2 hrs by 6Hz minimal clonic seizure test; format: functional, organism-based; parameters: dose 100 mg/kg; method in brief: as §4
Mus musculus [35] = experiment: Neurotoxicity in albino Carworth Farms No.1 mouse assessed as motor impairment at 100 mg/kg, ip after 2 hrs by rotarod test; format: toxicity, organism-based; parameters: dose 100 mg/kg, route intraperitoneal; details: in vivo; method in brief: as §7
Mus musculus [36] = experiment: Neurotoxicity in albino Carworth Farms No.1 mouse assessed as motor impairment at 100 mg/kg, ip after 1 hr by rotarod test; format: toxicity, organism-based; parameters: dose 100 mg/kg, route intraperitoneal; details: in vivo; method in brief: as §7
Mus musculus [37] = experiment: Anticonvulsant activity in albino Carworth Farms No.1 mouse assessed as protection against electric-current for 3 secs-induced seizure at 100 mg/kg, ip after 1 hr by 6Hz minimal clonic seizure test; format: functional, organism-based; parameters: dose 100 mg/kg; method in brief: as §4

SMILES	ED50 (Rattus norvegicus [1]) [mg/kg]	Time (Rattus norvegicus [2]) [h]	TD50 at 0.25 h [3] [mg/kg]	Activity (Mus musculus [9])	Activity (Mus musculus [11])	Activity (Mus musculus [12])	Activity (Mus musculus [13])	Activity (Mus musculus [14])	Activity (Mus musculus [15])	Activity (Mus musculus [16])	Activity (Mus musculus [17])	Activity (Mus musculus [18])	Activity (Mus musculus [19])	Activity (Mus musculus [20])	Activity (Mus musculus [21])	Activity (Mus musculus [22])	Activity (Mus musculus [23])	Activity (Mus musculus [24])	Activity (Mus musculus [25])	Activity (Mus musculus [26])	other results
CCC1(c2ccccc2)C(=O)NC(=O)NC1=O [PHENOBARBITAL]	11.6	5	61.1	–	–	–	–	–	–	–	–	–	–	–	–	–	–	–	–	–	Time (Mus musculus [4]): 0.5 h; ED50 (Mus musculus [5]): 21.8 mg/kg; ED50 (Mus musculus [6]): 13.2 mg/kg; ED50 (Mus musculus [7]): 14.8 mg/kg; Time (Mus musculus [8]): 1 h
COC(=O)[C@@H](c1ccccc1)N1CCC[C@H]1C(N)=O	–	–	–	Toxic	–	–	–	–	–	–	–	–	–	–	–	–	–	–	–	–	Activity (Mus musculus [10]): Active
Cl.O=C1[C@H](c2ccccc2)N2CCC[C@H]2C(=O)N1Cc1ccccc1	–	–	–	Non-toxic	inactive	Non-toxic	inactive	inactive	inactive	Non-toxic	inactive	inactive	Non-toxic	inactive	inactive	Non-toxic	inactive	inactive	Active	inactive	–
O=C1NC(=O)C(c2ccccc2)(c2ccccc2)N1 [PHENYTOIN]	> 500	4	> 1000	–	–	–	–	–	–	–	–	–	–	–	–	–	–	–	–	–	Ratio TD50/ED50 (Rattus norvegicus [27]): >36.6; Ratio TD50/ED50 (Mus musculus [28]): 7.3; ED50 (Mus musculus [5]): 5.64 mg/kg; ED50 (Mus musculus [6]): > 50 mg/kg; ED50 (Rattus norvegicus [29]): 28.1 mg/kg; Time (Mus musculus [8]): 1 h
O=C1[C@@H]2CCCN2[C@H](c2ccccc2)C(=O)N1CCc1ccccc1	–	–	–	Non-toxic	inactive	Non-toxic	inactive	inactive	inactive	Non-toxic	inactive	inactive	Non-toxic	inactive	inactive	Non-toxic	inactive	inactive	inactive	inactive	Activity (Mus musculus [30]): inactive; Activity (Mus musculus [31]): Non-toxic; Activity (Mus musculus [32]): inactive; Activity (Mus musculus [33]): Non-toxic; Activity (Mus musculus [34]): inactive; Activity (Mus musculus [35]): Non-toxic; Activity (Mus musculus [36]): Non-toxic; Activity (Mus musculus [37]): inactive
CN1C(=O)[C@H](c2ccccc2)N2CCC[C@H]2C1=O.Cl	–	–	–	Toxic	inactive	Non-toxic	inactive	inactive	inactive	Non-toxic	inactive	inactive	Non-toxic	Active	inactive	Non-toxic	inactive	inactive	Active	inactive	–
